hERG rescue = compounds protecting human hERG from proarrhythmic drug block. CHO-hERG, FluxOR thallium flux, dofetilide IC70 present. hit rate 0.51% among 310,000. AID 1511. activation (rescue from dofetilide block), less the hit threshold, % at 10 µM;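 active means activation above the mean of controls blocked by dofetilide plus 5 SD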;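 further: thallium influx through hERG after potassium depolarization seen as dye fluorescence rise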
Target sequence (Q12809 whole entry, looked up): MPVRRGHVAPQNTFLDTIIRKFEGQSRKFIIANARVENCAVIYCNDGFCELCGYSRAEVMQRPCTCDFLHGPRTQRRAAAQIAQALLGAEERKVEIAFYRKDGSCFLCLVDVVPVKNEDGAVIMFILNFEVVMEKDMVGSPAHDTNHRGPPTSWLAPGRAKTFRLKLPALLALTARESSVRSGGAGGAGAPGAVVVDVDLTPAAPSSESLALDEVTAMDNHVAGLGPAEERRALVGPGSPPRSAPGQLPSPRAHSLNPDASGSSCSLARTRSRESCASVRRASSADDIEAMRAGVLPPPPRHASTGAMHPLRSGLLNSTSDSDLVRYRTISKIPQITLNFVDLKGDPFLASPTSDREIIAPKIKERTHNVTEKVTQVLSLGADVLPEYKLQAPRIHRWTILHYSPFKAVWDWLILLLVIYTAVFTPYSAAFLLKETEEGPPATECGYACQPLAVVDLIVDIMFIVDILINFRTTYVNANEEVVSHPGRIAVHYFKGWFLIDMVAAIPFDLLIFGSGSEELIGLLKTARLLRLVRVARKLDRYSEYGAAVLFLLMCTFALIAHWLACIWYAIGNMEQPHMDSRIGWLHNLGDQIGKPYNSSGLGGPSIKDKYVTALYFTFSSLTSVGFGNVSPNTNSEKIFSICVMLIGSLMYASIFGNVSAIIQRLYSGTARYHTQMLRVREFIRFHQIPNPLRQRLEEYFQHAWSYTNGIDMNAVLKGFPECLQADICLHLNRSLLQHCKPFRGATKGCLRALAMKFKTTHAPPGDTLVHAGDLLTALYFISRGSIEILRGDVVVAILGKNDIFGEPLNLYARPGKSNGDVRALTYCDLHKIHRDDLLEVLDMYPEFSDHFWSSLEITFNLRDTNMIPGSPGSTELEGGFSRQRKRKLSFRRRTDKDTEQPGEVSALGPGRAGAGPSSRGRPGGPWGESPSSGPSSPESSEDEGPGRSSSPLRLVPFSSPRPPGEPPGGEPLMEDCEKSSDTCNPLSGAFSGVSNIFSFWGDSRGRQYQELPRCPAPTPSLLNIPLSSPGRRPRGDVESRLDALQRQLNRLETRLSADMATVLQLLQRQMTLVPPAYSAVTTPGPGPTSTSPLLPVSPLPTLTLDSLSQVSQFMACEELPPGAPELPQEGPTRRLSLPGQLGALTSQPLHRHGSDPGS
KCNQ1 act = potentiates or activates the human KCNQ1 potassium channel | P51787 | CHO-K1 KCNQ1, thallium flux FluxOR fluorescence; hits give high values | B-score at 10 µM | hit rate 0.35% among 310,000 | AID 2648;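 active means fluorescence ratio B-score, a plate-corrected score, at least three library SD, with initial intensity B-score within 5 SD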
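Doses: Single concentration per compound, DMSO matched to controls | Test system: KCNQ1-transfected CHO-K1 cells | Timing: 90 min dye loading and 20 min compound exposure, both at room temperature | Measured by: Kinetic FluxOR thallium fluorescence, 10-s 1-Hz baseline, 110-s post-stimulus read | Medium: Assay buffer with matched DMSO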
KCNK9 inh = human KCNK9 channel inhibition; hit rate 1.2% among 310,000; B-score at 10 µM; HEK293 KCNK9, FluxOR thallium flux fluorescence; hits give low values; Q9NPC2;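 active means ratio B-score over 3 SD below the library mean, with starting fluorescence within 5 SD of its mean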;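 further: negative B-score means less thallium flux so channel inhibition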
Kir21 inh = blocks the mouse Kir2.1 inward-rectifier potassium channel; P35561; HEK293-Kir2.1, FluxOR thallium flux fluorescence; hits give low values; B-score at 10 µM; hit rate 0.85% among 310,000; AID 1672;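 active means fluorescence ratio B-score at or below minus 3 SD of library scores, with starting-brightness B-score within 2 SD, cut at about -4.2 in these data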;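 further: channel flux triggered by added potassium and thallium sulfate stimulus; B-score of peak minus minimum fluorescence over baseline after thallium stimulus; more negative B-score means stronger Kir2.1 block with less thallium influx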
KCNK3 block = human KCNK3 channel inhibition, primary screen; CHO-KCNK3 thallium flux, FluxOR fluorescence; hits give low values; B-score at 10 µM; hit rate 0.84% among 340,000;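 active means B-score under library mean minus 4 SD, starting fluorescence ratio at most library mean plus 5 SD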;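 further: more negative B-score means stronger inhibition of thallium flux through KCNK3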
KCNQ1 inh = blocks the human KCNQ1 potassium channel; P51787; CHO-K1 KCNQ1, FluxOR thallium flux fluorescence; hits give high values; B-score at 10 µM; hit rate 1.3% among 310,000;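 active means compounds whose thallium flux B-score, printed positive for inhibition, exceeds three library SD while starting fluorescence stays within three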;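 further: channel opened by potassium depolarization with thallium stimulus after 20 min compound exposure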
Hits are given with their value; – = inactive; · = no result shown. Most compounds without a hit are left out; they make up all but 3.7% or so of the library.

SMILES	hERG rescue	KCNQ1 act	KCNK9 inh	Kir21 inh	KCNK3 block	KCNQ1 inh
O=C(COC(=O)CSc1ccc([N+](=O)[O-])cc1)NCCCc1ccccc1	–	–	–	–	–	–
Cc1cccc(NC(=S)NNC(=O)Cc2ccccc2)c1	–	–	–	–	–	–
CC(=O)Nc1ccc(S(=O)(=O)N2CCSC2c2ccco2)cc1 (configuration not stated)	–	–	–	–	–	–
CCCn1c(=O)c(C(=O)NCCCc2ccccc2)c(O)c2ccccc21	–	–	–	–	–	7
CCC1(C(=O)O)NC(c2cc(OC)ccc2O)C2C(=O)N(Cc3ccccc3)C(=O)C21 (configuration not stated)	5.5	–	–	–	–	–
Cc1sc(NC(=O)CN2CCN(c3ccccn3)CC2)c(C#N)c1C	–	–	–	-4.5	–	–
CC(C)S(=O)(=O)C1=NSC2=NC(=O)/C(=C\c3ccc(-c4ccccc4)o3)C(=N)N21	–	–	–	–	–	8
O=C(C1CC1)N1N=C(c2ccncc2)CC1(O)C(F)(F)F (configuration not stated)	–	–	–	–	–	–
CC(=O)Nc1ccccc1C(=O)C(=O)Nc1ccc(Cl)cc1	8.2	–	–	–	–	–
Cc1ccc(OCCC(=O)OC(C)C(=O)NC2CC2)cc1 (configuration not stated)	–	–	–	–	–	–
FC(F)c1nnc2c(Cl)cc(C(F)(F)F)cn12	6.4	–	–	–	–	–
CCCCCn1c(NCc2ccco2)nc2ccccc21	–	–	–	-4.5	–	–
CCC(C)c1ccccc1NC(=O)c1[nH]c(C)c(C(C)=O)c1C (configuration not stated)	5.8	–	–	–	–	–
CCCCCCSc1cccc(-c2nc3ccc(Cl)cn3c2NCCCC)c1	·	·	·	·	–	·
O=C(Cc1cccs1)Nc1nc(-c2ccc(F)c(F)c2)cs1	–	–	–	–	–	–
CC1CCN(Cc2nnc(-c3cccc(Br)c3)o2)CC1	–	–	–	–	–	–
CCOc1cc(/C=C2\C(=N)N3N=C(S(C)(=O)=O)SC3=NC2=O)ccc1OCCOc1cccc(OC)c1	–	–	–	–	–	–
Cc1cccc(NC(=O)CC2C(=O)NCCN2C(=O)Nc2ccc(Cl)cc2)c1 (configuration not stated)	–	–	–	–	–	–
COc1cccc(CN2CCN(C(=O)c3cccc4ccccc34)CC2)c1	–	–	–	–	–	–
CCOC(=O)CSC1=C(C#N)C(c2ccc(Cl)cc2)CC(=O)N1 (configuration not stated)	–	–	–	-8.8	–	–
CCC(C)C(NC(=O)C1CCC(C)CC1)C(=O)Nc1ccc(OC)cc1 (configuration not stated)	–	–	–	–	–	–
CCCN1C(=O)/C(=C\C=C2\N(CC)c3ccccc3C2(C)C)SC1=S	–	–	–	–	–	9
COc1cccc(-n2ccnc2SCC(=O)Nc2ccccc2)c1	–	–	–	-4.9	–	–
NC(=O)NC(Cc1ccccc1)C(=O)NNC(=O)COc1ccccc1Cl (configuration not stated)	·	·	·	·	–	·
O=C(NC(=O)c1ccccc1Cl)C(=O)Nc1ccc(Cl)cc1	–	–	–	–	–	–
SMILES	hERG rescue	KCNQ1 act	KCNK9 inh	Kir21 inh	KCNK3 block	KCNQ1 inh
CC(C)c1ccc(CN2CCN(C(=O)CSc3nnnn3C3CC3)CC2)cc1	·	·	·	·	–	·
COc1ccccc1CNC(=O)Cn1cccc1C(=O)c1ccccc1C	–	–	–	–	–	–
O=c1ccccn1Cc1c(F)cccc1Cl	5.2	–	–	–	–	–
Nc1ccc(Cn2ccc3c4c(N)nc(N)nc4ccc32)cc1	·	·	·	·	–	·
CC(C)NC(=O)CN1CCC(O)(c2ccccc2)CC1	–	–	–	–	–	–
COc1ccccc1NC(=O)CSCC(=O)N1c2ccccc2CCc2ccccc21	–	–	-7.1	–	–	–
Oc1c(Br)cc(Br)cc1CNc1cnc2ccccc2c1	–	–	–	–	–	6
COc1cccc(C(=O)C2CCCN(Cc3ccc(OC)c(Cn4cncn4)c3)C2)c1 (configuration not stated)	–	–	–	–	–	–
Cc1ccc(C(=O)CC(=O)c2ccc(C)cc2O)cc1	10.7	–	–	–	–	–
CC(C)C[C@H](N)c1cn([C@@H](Cc2ccc(O)cc2)C(=O)N2CCNCC2)nn1	–	–	–	–	–	–
CCc1ccc(NC(=O)c2cc3c(C)nc4ccccc4c3o2)cc1	–	–	–	–	–	6
CCOC(=O)C1=C(C)N=C2c3ccccc3C(=O)C2C1c1ccc(Cl)cc1 (configuration not stated)	–	–	-8.01	–	-10.3	–
Cc1c(C(=O)Nc2ccc(S(=O)(=O)N(C)C3CCN(C)CC3)cc2)oc2c(Cl)cccc12	–	–	–	-5	–	–
Nc1ccc2c(c1)C(=O)C(=O)c1ccccc1-2	6.9	–	–	–	–	–
COC(=O)c1cc(NC(=O)c2cccs2)ccc1N1CCOCC1	–	–	–	–	–	–
CCCCCNCC(=O)Nc1cccc(C(=O)Nc2cccc(C(F)(F)F)c2)c1	–	–	–	–	–	6
Cc1cc(C)nc(SSc2nc(C)cc(C)n2)n1	5.6	–	–	–	–	–
COc1ccc(CCNc2oc(COc3ccc(Br)cc3)nc2C#N)cc1OC	–	–	-8.05	–	-11.9	–
COc1cc2c(cc1NC(=O)CSc1ccc(Cl)cc1)oc1ccccc12	–	–	–	–	–	–
COc1cc(NC(=O)CN(C)S(=O)(=O)c2ccc(-c3ccc(=O)[nH]n3)s2)cc(OC)c1	–	–	–	–	–	–
CCc1nc2sc3c(c2c(=S)[nH]1)CC(C)(C)OC3	–	–	–	–	–	–
Cc1ccc(Cc2c[nH]c(=S)s2)cc1	27	38	–	–	–	–
O=C(NCCCCNC(=O)c1cccnc1Cl)c1cccnc1Cl	–	–	–	–	–	–
Cc1ccc(-c2nc(CN(Cc3c(C)nn(C)c3C)C(C)C)c(C)o2)o1	–	–	–	–	–	–
COCCn1c(=S)[nH]c2ncccc2c1=O	–	–	–	–	–	–
CCOC(=O)COn1c(-c2cccc(Cl)c2)nc2ccc([N+](=O)[O-])cc21	–	–	–	–	–	6
COc1ccc(C(CNC(=O)C(C)c2ccc3cc(OC)ccc3c2)N(C)C)cc1 (configuration not stated)	–	–	–	-4.91	–	–
COc1ccc(C[C@H]2CN3C(=NC[C@@H]3C(C)C)N2CCNC(=O)CCC2CCCCC2)cc1	–	–	–	-6.3	–	–
Fc1ccccc1OCCCCN1CCCCC1	–	–	–	–	–	–
